According to ChEMBL document CHEMBL4513216, “Probing the Open Global Health Chemical Diversity Library for Multistage-Active Starting Points for Next-Generation Antimalarials” (ACS Infect Dis, 2020):

Assay: Toxicity liver stage against HepG2, at 10uM
Assay type: cell-based
Design: test concentration 10 uM, cell line HepG2-A16-CD81EGFP
Settings: human, HepG2-A16-CD81EGFP cells; read-out: INHIBITION
Procedure, shortened: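 Uninfected HepG2-A16-CD81EGFP cells, 3 × 10^3 per well, 1536-well, plated on prespotted compound at 10 μM final, parasite-free screening media added to match infected plates; puromycin 10 μM positive, DMSO 0.5% negative; run in parallel with 48 h PbLuc assay at 37 °C, 5% CO2; viability by CellTiter-Glo luminescence, normalized to controls.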

SMILES	cytotoxicity at 10 µM
COc1ccccc1C(NC(=O)C1CCCC1)c1noc(C)n1 (configuration not stated)	-2.17%
CCOC1CCN(C(=O)c2c(Cl)c3ccccc3n2C)CC1	6.56%
CC(C)Oc1cc(N2CCC3(CC2)[C@H](O)C[C@@H]3O)nc(N)n1	-0.335%
NCCc1c(-c2ccccc2)[nH][nH]c1=O	5.95%
Cc1cccc(NC(=O)N2CCOCC(CN(C)C)C2)c1C (configuration not stated)	14.7%
COc1c(C)cnc(CN2CCC(C(=O)N(C)C)CC2)c1C	-12.6%
O=C(NCCCN1CCCC1)c1n[nH]c(=O)c2ccccc12	-6.62%
Cc1cc2nc(SCC(=O)N3CCCC3)n(C(C)C)c(=O)c2[nH]1	-7.53%
CCCC(=O)N1CCC(c2cc[nH]n2)C1 (configuration not stated)	1.2%
Fc1ccc(Cn2ncc3c2CN(c2noc(C4CC4)n2)C3)cc1	-2.76%
O=C(NC1CCc2nccn2C1)c1ccc(NC2CC2)nc1 (configuration not stated)	9.93%
Cc1nc2ccnn2c(C)c1CCC(=O)N1CCC(C(N)=O)CC1	-9.26%
CCc1nc(CN2CCCN(C(=O)c3cn[nH]c3CC)CC2)cs1	-7.21%
CC(C)Cc1noc(CN(C)C(=O)C2COc3ccccc3C2)n1 (configuration not stated)	-9.12%
COCCNCc1ccc(OCC(=O)NC(C)(C)C)cc1	-8.08%
CNC(=O)COC1COC2(CCN(c3ccc(C#N)cc3)CC2)C1 (configuration not stated)	-75.7%
CCCOc1ccccc1C(N)CC(C)C (configuration not stated)	-0.595%
CCOc1ncccc1CNC(=O)N1CCCC1c1cc(C)no1 (configuration not stated)	23.7%
Cc1cc(CN(C)C(=O)c2ccc(Cl)c(N3CCCC3=O)c2)no1	-14.5%
CC(C)c1nn(C)c(N(C)C)c1CNC1CCC(O)CC1 (configuration not stated)	1.63%
CNC(=O)c1ccc(NC2CCN(CC(F)(F)F)C2=O)cc1Cl (configuration not stated)	-1.13%
CC(C)NC(=O)C1CN(C(=O)c2ccccc2)CC12CCOCC2 (configuration not stated)	-82.6%
Cc1ccc(CNC(=O)Nc2cc(C(F)(F)F)c[nH]c2=O)cn1	-21.8%

SMILES	cytotoxicity at 10 µM
CCc1ccc(S(=O)(=O)Nc2cnccc2C)s1	-3.63%
CCOc1cc(NC(=O)N2CCOC3(CCC3)C2)ccc1C	-0.535%
COC(=O)N1CCC(NC2CCSCC2)C1 (configuration not stated)	-8.23%
CCCn1cnnc1CNC(=O)C1COc2cc(OC)ccc2C1 (configuration not stated)	3.21%
CCC[C@@H]1CN(Cc2ccccc2C#N)C[C@H]1NC(C)=O	-3.92%
COc1ncccc1C(=O)NCC1Cc2ccccc2O1 (configuration not stated)	-13.4%
CC(O)C(=O)N1CCC(c2nccn2Cc2cscn2)CC1 (configuration not stated)	0.557%
CCN1C(=O)C(c2ccccc2)CC12CCN(c1ncccn1)CC2 (configuration not stated)	1.11%
Cc1nnsc1C(=O)NCc1cccnc1N1CCCC(O)C1 (configuration not stated)	1.91%
Cc1occc1C(=O)N1CCC2(CCC(C(=O)NCC3CC3)O2)CC1 (configuration not stated)	9.53%
Cn1cc(CN2CC[C@H](O)[C@@H]2Cc2ccccc2)cn1	-73%
CC(=O)N(C)c1nc(CN2CCCCC2Cn2cncn2)cs1 (configuration not stated)	-5.79%
CC(CNC(=O)CCCc1ccccn1)c1ccsc1 (configuration not stated)	7.42%
COC[C@@H]1CCCN1C(=O)c1cc(-c2ccc(OC)cc2)n[nH]1	13.2%
COc1ccc(F)cc1C(=O)N1C[C@@H]2CC[C@H]1CN(c1ncccn1)C2	4.24%
CNC(=O)[C@@H](CC(C)C)N1CCC[C@H]1C(=O)N(C)Cc1ccccc1	6.14%
COCc1cnc2n1CCN(C(=O)c1cc3cc(Cl)ccc3o1)C2C (configuration not stated)	-112%
O=C(CCCc1nc2ccccc2[nH]1)N1CCCC(n2cccn2)C1 (configuration not stated)	-0.704%
COCCCNC(=O)c1nnsc1-c1ccccc1	5.09%
O=C(CN1CCOC(Cn2cccn2)C1)NCCc1cccs1 (configuration not stated)	-11.3%
CCc1cc(NCCN2CCNC2=O)n2nc(C)c(C)c2n1	-5.81%
COCc1ccccc1C(=O)NCCCN1CCCC1C(=O)N(C)C (configuration not stated)	-14.5%
Cc1noc(C(C)SCc2ccccn2)n1 (configuration not stated)	-6.67%

SMILES	cytotoxicity at 10 µM
CC(=O)Nc1ccc(CNC(C)c2c(C)nn(C)c2C)cc1 (configuration not stated)	13%
Cc1cnn(CC2CCCN2C(=O)c2cc(Cl)ccc2F)c1 (configuration not stated)	-5.82%
COc1ccc(CN(CC2CCCO2)c2nc3c(s2)c(C)nn3C)cc1 (configuration not stated)	11.4%
CN1C(=O)CC(C(=O)O)C12CCN(c1ccc3cccc(Cl)c3n1)CC2 (configuration not stated)	2.1%
Cc1ccc(NC(=O)CN2CCOCC2)c(F)c1	5.76%
COc1ncccc1CNC(=O)C1CC(=O)N(C)C1 (configuration not stated)	-14.6%
CN(Cc1ccc(F)c(F)c1)C(=O)CCc1nc(-c2nnc[nH]2)no1	-43.6%
Cc1n[nH]c(C2CN(CC(=O)NCCc3ccsc3)CCO2)n1 (configuration not stated)	-0.524%
O=C(c1cccs1)N1CCc2c(nc(N3CCCC3)[nH]c2=O)C1	-16.3%
N#Cc1cccnc1NC1CCN(c2ccccc2OC(F)F)C1=O (configuration not stated)	6.37%
Cc1nnc(NC(=O)C(C)n2ncc(Br)c2C)s1 (configuration not stated)	1.81%
Cc1ccc([C@@]2(O)CC[C@@H]3CN(S(=O)(=O)c4cn(C)nc4C)C[C@@H]32)cc1	-16.2%
Cc1noc(-c2ccc(N3CCCC(C(=O)N4CCSCC4)C3)nc2)n1 (configuration not stated)	-2.45%
Cc1ccc(-c2ccnc(NC(C)c3n[nH]c(C)n3)n2)c(C)n1 (configuration not stated)	2.83%
O=C(NCc1nn(-c2ccccc2)c2c1CCC2)N1CCSCC1	-4.89%
Cn1cc(NC(=O)NC2CCCN(c3ccccc3Cl)C2=O)cn1 (configuration not stated)	-41.8%
COc1cccc(CN2CCCCC2c2n[nH]cc2-c2cc(C)no2)c1 (configuration not stated)	17.1%
COCCN(C)C[C@@H]1CN(C(=O)c2cccc(C#N)c2)C[C@@H]1CO	14.5%
CC(c1ccccc1)N(C)C(=O)CN1CCN(c2cnccn2)CC1 (configuration not stated)	3.96%
CCNC(=O)CCC(=O)NC1(c2cccc(Br)c2)CC1	8.64%
CCc1nc(N2CCCC(CCCOC)(C(=O)O)C2)ncc1C (configuration not stated)	3.43%
COCCN1C[C@@H]2[C@@H](OC)CCN(Cc3ccco3)[C@@H]2C1	2.37%
COc1cc(C)cc(C(C(=O)O)N(C)Cc2ccon2)c1OC (configuration not stated)	-3.41%

SMILES	cytotoxicity at 10 µM
CC(C)NC(=O)[C@H]1C[C@H]2CN(C(=O)NCCc3ccccc3)C[C@@H]1O2	1.25%
COc1cc(CN(C)C(=O)NCCNC(=O)C2CC2)ccc1SC	-3.73%
Cn1nccc1NCc1cc2cc(F)ccc2o1	8.57%
Cc1cnn(CCNCC(O)c2ccc3c(c2)OCCO3)c1 (configuration not stated)	3.31%
Cn1ccnc1CN(CCO)C(=O)c1cc2ccccc2o1	3.42%
C=C(C)COc1cccc(C(=O)N(C)C(C)c2ccncn2)c1 (configuration not stated)	-50%
COc1ccc(CN2CCC(c3nccnc3-n3ccnc3)CC2)cc1	-27.4%
COc1ccc(C(C)NC(=O)Cn2ccc(=O)n(C)c2=O)cc1F (configuration not stated)	-3.17%
Cc1occc1C(=O)N1Cc2nccn2CC(CN2CCOCC2)C1 (configuration not stated)	-117%
CC(C)(C)c1c[nH]c([C@@H]2COCCN2C2CCC2)n1	5.99%
O=C(c1cccc(S(=O)(=O)NC[C@@H]2C[C@H](F)CN2)c1)N1CCCCC1	3.5%
c1ccc(COC[C@H]2CC[C@H]3[C@H](CCN3Cc3ccccn3)O2)nc1	-84.7%
O=C(c1ccc(S(=O)(=O)NCC(F)F)cc1)N1CC[C@H]2CNC[C@H]21	-14%
Cn1nccc1C1CCN(Cc2ccn(-c3ccccc3)n2)CC1	17.3%
Cc1nc(CN2CCN3C[C@H](Oc4cncnc4)C[C@H]3C2)cs1	-81.4%
Cc1ccccc1CNC(=O)Cn1nc(-c2ccc(F)cc2)oc1=O	-7.63%
Cn1ccnc1C(=O)N1CCC2(CC1)CC(Oc1cccnc1)CO2 (configuration not stated)	3.04%
O=c1[nH]c2cn(-c3cccc(Cl)c3)c(=O)n2[nH]1	1.35%
CCc1nccn1CC(=O)Nc1cccc(N2CCCC2)c1	17.1%
CCS(=O)(=O)N1CCc2nc(N3CCCC3)nc(N(C)C)c2CC1	14.3%
Cc1nccn1-c1ccc(NS(=O)(=O)c2cccnc2)cn1	-4.73%
CC(Nc1nc(-c2ccccc2)nc2c1CCNCC2)c1nccs1 (configuration not stated)	2.49%
CC(C)(C)c1nnc(CNc2cc(F)ccc2OCC2CCCO2)o1 (configuration not stated)	3.06%

SMILES	cytotoxicity at 10 µM
COCCN(Cc1ccc(C)cc1)CC1CCOC1 (configuration not stated)	-9.06%
C[C@@H]1CN(C(=O)c2nc3sccn3c2-c2ncc[nH]2)C[C@H](C)O1	3.85%
Cc1cc(CN(C2CC2)C(C)C(C)C)on1 (configuration not stated)	-0.212%
CCn1ccnc1CN1CCN(CCOc2ccccc2C#N)CC1	-8.21%
O=C(O)c1ccccc1-n1cc(CN2CCOC(c3cc[nH]n3)C2)cn1 (configuration not stated)	3.33%
NC(=O)c1ccc(N2CCCCC2)c(NC(=O)c2cncc(Br)c2)c1	-9.41%
OC1CCN(C2CCN(Cc3cccc(Cn4cccn4)c3)CC2)CC1	-1.47%
CCCN(CCc1ccccn1)C(=O)Cn1cnnn1	2.52%
Cc1ccccc1C(=O)N1C[C@@H](O)[C@H](N2CCOCC2)C1	9.3%
O=C(NCCO)c1sc2ncccc2c1C1CN(C2CCCC2)CCO1 (configuration not stated)	10.8%
CCn1cc(CN2CCCN(C(=O)CCc3ccncc3)CC2)cn1	-11.1%
CCCS(=O)(=O)NCc1nc(C)cc(N2CCCC2)n1	8.09%
CCc1ccc(C(COC)NC(=O)c2ccc(O)nc2)o1 (configuration not stated)	3.06%
Cc1cccn2c(CNC(C)CCc3ccc(O)cc3)cnc12 (configuration not stated)	1.95%
O=C(c1ccc(-n2cccc2)c(F)c1)N1CCCN2CCCC2C1 (configuration not stated)	-2.45%
Cc1nn(C)c(C)c1CC(=O)N1CCCC(CNS(C)(=O)=O)C1 (configuration not stated)	3.3%
CC(=O)Nc1ccc(OCc2noc(C(=O)N3CCCCC3)n2)cc1	-3.68%
COc1ccc(Cn2cc(C(=O)N(C)CCN(C)C)nn2)cc1	7.13%
COCCCSc1ccc(NCc2ccc(C)cn2)cc1	15.8%
COCCC1(CNC(=O)NC2CCCN(C)C2)CC1 (configuration not stated)	-0.926%
